Data from ChEMBL document CHEMBL2021808, “Chemical synthesis and biological evaluation of triazole derivatives as inhibitors of InhA and antituberculosis agents” (Eur J Med Chem, 2012).
≈ marks a conversion by molar mass, not a printed value. Calls of active or inactive are those of the source. No cut-off for these calls is given here.

What was measured:
[1] = target: T1, Enoyl-[acyl-carrier-protein] reductase [NADH] (Mycobacterium tuberculosis) (UniProt P9WGR1); test: Inhibition of Mycobacterium tuberculosis recombinant InhA expressed in Escherichia coli using trans-2-dodecenoyl-coenzyme-A as substrate at 50 uM
T1 sequence (whole entry): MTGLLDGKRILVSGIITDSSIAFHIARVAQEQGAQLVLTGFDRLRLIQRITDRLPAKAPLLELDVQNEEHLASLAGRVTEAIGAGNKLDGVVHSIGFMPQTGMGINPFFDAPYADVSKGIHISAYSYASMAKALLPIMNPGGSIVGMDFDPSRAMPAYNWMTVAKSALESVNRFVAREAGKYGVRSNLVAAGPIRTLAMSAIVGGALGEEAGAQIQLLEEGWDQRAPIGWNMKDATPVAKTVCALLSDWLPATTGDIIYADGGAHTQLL
Procedure, shortened: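 Recombinant InhA was expressed in E. coli and purified. Reactions with DD-CoA substrate, NADH and inhibitor were run in 30 mM PIPES, 150 mM NaCl, pH 6.8, and started by adding InhA (100 nM final). Percent inhibition was calculated from initial velocity against a no-inhibitor control. Run in triplicate.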

[2] = tested on: Mycobacterium tuberculosis; test: Antimycobacterial activity against Mycobacterium tuberculosis H37Rv by two-fold serial dilution method; type: functional
Procedure, shortened: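 A single colony was grown in complete Middlebrook 7H9 at 37 °C to exponential phase (about 10⁸ CFU/mL, OD600 0.8–1.0). Cultures were diluted to about 10⁷ CFU/mL and streaked onto plates with two-fold dilutions of compound. MIC is the minimal inhibitory concentration.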

Compound | inhibition [1] | MIC [2] [µg/mL]
CCCCCCCCCCc1cn(CCc2ccccc2)nn1 | 43% | 4 (≈ 12.8 µM)
CCCCCCCCCCc1cnnn1CCc1ccccc1 | 33% | > 4
CCCCCCCCCCc1cn(Cc2cccc(Cl)c2)nn1 | 42% | 4 (≈ 12 µM)
CCCCCCCCc1cn(Cc2ccccc2)nn1 | 34% | > 4
CCCCCCCCCCCCn1cc(Cc2ccccc2)nn1 | 58% | 25 (≈ 76.3 µM)
CCCCCCCCCn1cc(Cc2ccccc2)nn1 | 75% | 25 (≈ 87.6 µM)
CCCCCCCCCCCCc1cn(Cc2cccc(OC)c2)nn1 | 46% | 4 (≈ 11.2 µM)
CCCCCCCCCCCCc1cn(Cc2ccccc2)nn1 | 52% | > 4
CCCCCCCCCCCCn1cc(COc2ccc(Cl)cc2OC)nn1 | 35% | > 4
CCCCCCCCCCCCc1cn(CCc2ccccc2)nn1 | 67% | 4 (≈ 11.7 µM)
CCCCCCCCCCCCn1cc(COc2ccc(Cl)cc2Cl)nn1 | < 5% | 4 (≈ 9.7 µM)
CCCCCCCCCCCCn1cc(COc2ccccc2)nn1 | 54% | 2 (≈ 5.82 µM)
CCCCCCCCCCCCn1cc(CCc2ccccc2)nn1 | – | 0.5 (≈ 1.46 µM)
CCCCCCc1cn(CCc2ccccc2)nn1 | 10% | 10 (≈ 38.9 µM)
CCCCCCc1cn(Cc2cccc(Cl)c2)nn1 | inactive | 4 (≈ 14.4 µM)
CCCCCCCCCCCCn1nncc1CCc1ccccc1 | 9% | > 4

Compound | inhibition [1] | MIC [2] [µg/mL]
CCCCCCCCc1cn(CCc2ccccc2C)nn1 | 37% | 2 (≈ 6.68 µM)
CCCCCCCCCCCCc1cn(CCc2ccc(OC)c(OC)c2)nn1 | inactive | 0.25 (≈ 0.623 µM)
CCCCCCCCn1cc(-c2cccc(C)c2)nn1 | 33% | > 4
CCCCCCCCn1cc(Cc2ccccc2)nn1 | 73% | 25 (≈ 92.1 µM)
CCCCCCc1cn(Cc2ccccc2)nn1 | 21% | 25 (≈ 103 µM)
CCCCCCCCCCc1cn(CCc2ccccc2C)nn1 | 58% | 2 (≈ 6.11 µM)
CCCCCCc1cn(Cc2cccc(OC)c2)nn1 | inactive | > 4
CCCCCCCCCCc1cn(Cc2cc(OC)cc(OC)c2)nn1 | 24% | > 4
CCCCCCCCCCc1cn(CCc2ccc(OC)c(OC)c2)nn1 | 21% | 2 (≈ 5.35 µM)
CCCCCCCCn1cc(-c2cccc(O)c2)nn1 | inactive | –
CCCCCCc1cn(Cc2cc(C)cc(C)c2)nn1 | 19% | –
CCCCCCCCCCc1cn(CCc2ccccc2OC)nn1 | 48% | 2 (≈ 5.82 µM)
CCCCCCCCCCc1cn(Cc2cccc(OC)c2)nn1 | 20% | > 4
CCCCCCCCCCCCc1cn(CCc2ccccc2OC)nn1 | 61% | 2 (≈ 5.38 µM)
CCCCCCCCCCc1cn(Cc2ccccc2)nn1 | 44% | > 4
